MIC data for 16 compounds are collected here from ChEMBL document CHEMBL1129477, “Structure-activity relationships of the quinolone antibacterials against mycobacteria: effect of structural changes at N-1 and C-7” (J Med Chem, 1996).

The structures appear in SMILES notation. Values after ≈ are worked out from the molar mass of the structure shown. Some results are limits rather than exact numbers.

What all share (assay type): functional
One assay has as its system Escherichia coli. In words: Anti-bacterial activity was tested against Gram-negative EC-1 bacterium. A digest of the protocol:
(§1)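 Standard microtitration MIC determination (µg/mL) against four representative Gram-negative and Gram-positive bacterial strains.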

The subject of assay [1] is Mycolicibacterium fortuitum. In words: Anti-bacterial activity tested against Mycobacterium fortuitum (ATCG 6841).
For assay [2], the system named is Mycolicibacterium smegmatis. Kind of assay: Anti-bacterial activity tested against Mycobacterium smegmatis (ATCG 19420).
The next assay relates to Pseudomonas aeruginosa. In words: Anti-bacterial activity tested against Gram-negative PA-7 bacterium. A digest of the protocol: as §1
The subject of the next assay is Staphylococcus aureus. Kind of assay: Anti-bacterial activity was tested against Gram-positive SA-13 bacterium. The method, boiled down:
as §1

The subject of another assay is Streptococcus pyogenes. Kind of assay: Anti-bacterial activity tested against Gram-positive SP1-1 bacterium. The method, boiled down:
as §1

The MIC is the smallest concentration in the dilution series that meets the test's criterion for growth inhibition. Read a high MIC as weaker potency. `CNCC1CCN(c2cc3c(cc2F)c(=O)c(C(=O)O)cn3-c2ccc(F)cc2F)C1` (stereo unspecified): the MIC was determined as 0.2 µg/mL (≈ 0.464 µM) against Escherichia coli; 0.13 µg/mL (≈ 0.301 µM) in assay [1]; 0.25 µg/mL (≈ 0.579 µM) in assay [2]; 0.8 µg/mL (≈ 1.85 µM) against Pseudomonas aeruginosa; 0.1 µg/mL (≈ 0.232 µM) in the assay on Staphylococcus aureus; 0.1 µg/mL (≈ 0.232 µM) against Streptococcus pyogenes.

Turning to `CC1CN(c2cc3c(cc2F)c(=O)c(C(=O)O)cn3C2CCC2)CC(C)N1` (stereo unspecified), the MIC is 0.4 µg/mL (≈ 1.07 µM) against Escherichia coli; 0.13 µg/mL (≈ 0.348 µM) in assay [1]; 0.5 µg/mL (≈ 1.34 µM) in assay [2]; 3.1 µg/mL (≈ 8.3 µM) in the assay with Pseudomonas aeruginosa; 3.1 µg/mL (≈ 8.3 µM) against Staphylococcus aureus; over 3.1 µg/mL against Streptococcus pyogenes.

In the case of `CCn1cc(C(=O)O)c(=O)c2cc(F)c(N3CCC(CNC)C3)cc21` (stereo unspecified), the MIC was 3.1 µg/mL (≈ 8.92 µM) with Escherichia coli; 2 µg/mL (≈ 5.76 µM) in assay [1]; 8 µg/mL (≈ 23 µM) in assay [2]; over 3.1 µg/mL in the assay with Pseudomonas aeruginosa; 1.6 µg/mL (≈ 4.61 µM) in the assay with Staphylococcus aureus; 0.4 µg/mL (≈ 1.15 µM) in the assay with Streptococcus pyogenes.

With `CNCC1CCN(c2cc3c(cc2F)c(=O)c(C(=O)O)cn3C(C)(C)C)C1` (stereo unspecified), the MIC amounted to 0.4 µg/mL (≈ 1.07 µM) in the assay with Escherichia coli; 0.13 µg/mL (≈ 0.346 µM) in assay [1]; 0.25 µg/mL (≈ 0.666 µM) in assay [2]; 1.6 µg/mL (≈ 4.26 µM) against Pseudomonas aeruginosa; 0.2 µg/mL (≈ 0.533 µM) with Staphylococcus aureus; 0.2 µg/mL (≈ 0.533 µM) against Streptococcus pyogenes.

On to `CC(C)(C)n1cc(C(=O)O)c(=O)c2cc(F)c(N3CCNCC3)cc21`, for which the MIC against Escherichia coli was 0.2 µg/mL (≈ 0.576 µM); in assay [1], under 0.03 µg/mL; in assay [2] it was 0.13 µg/mL (≈ 0.374 µM); with Pseudomonas aeruginosa, 0.4 µg/mL (≈ 1.15 µM); in the assay on Staphylococcus aureus, 0.8 µg/mL (≈ 2.3 µM); against Streptococcus pyogenes, 1.6 µg/mL (≈ 4.61 µM).

Take `CC(C)CN1CCN(c2cc3c(cc2F)c(=O)c(C(=O)O)cn3-c2ccc(F)cc2F)CC1`: the MIC in the assay on Escherichia coli was 3.1 µg/mL (≈ 6.75 µM); in assay [1], 2 µg/mL (≈ 4.35 µM); in assay [2], 4 µg/mL (≈ 8.71 µM); in the assay with Pseudomonas aeruginosa, over 3.1 µg/mL; against Staphylococcus aureus, 0.8 µg/mL (≈ 1.74 µM); in the assay on Streptococcus pyogenes, over 3.1 µg/mL.

Consider `CC(C)N1CCN(c2cc3c(cc2F)c(=O)c(C(=O)O)cn3-c2ccc(F)cc2F)CC1`, for which the MIC against Escherichia coli stood at 0.8 µg/mL (≈ 1.8 µM); in assay [1], 0.5 µg/mL (≈ 1.12 µM); in assay [2] it was 1 µg/mL (≈ 2.24 µM); in the assay with Pseudomonas aeruginosa, 3.1 µg/mL (≈ 6.96 µM); with Staphylococcus aureus, 0.4 µg/mL (≈ 0.898 µM); with Streptococcus pyogenes, 3.1 µg/mL (≈ 6.96 µM).

On to `NC1CCN(c2cc3c(cc2F)c(=O)c(C(=O)O)cn3C2CC2)C1` (stereo unspecified), for which the minimum inhibitory concentration (MIC) against Escherichia coli is 0.05 µg/mL (≈ 0.151 µM); in assay [1], under 0.03 µg/mL; in assay [2], 0.25 µg/mL (≈ 0.754 µM); against Pseudomonas aeruginosa it was 0.2 µg/mL (≈ 0.604 µM); in the assay on Staphylococcus aureus, 0.4 µg/mL (≈ 1.21 µM); against Streptococcus pyogenes, 0.8 µg/mL (≈ 2.41 µM).

As for `CCCCN1CCN(c2cc3c(cc2F)c(=O)c(C(=O)O)cn3C2CC2)CC1`, the minimal inhibitory concentration (MIC) is 0.1 µg/mL (≈ 0.258 µM) in the assay on Escherichia coli; 1 µg/mL (≈ 2.58 µM) in assay [1]; 0.5 µg/mL (≈ 1.29 µM) in assay [2]; 1.6 µg/mL (≈ 4.13 µM) in the assay on Pseudomonas aeruginosa; 0.4 µg/mL (≈ 1.03 µM) in the assay on Staphylococcus aureus; over 3.1 µg/mL in the assay with Streptococcus pyogenes.

On to `CCN1CCN(c2cc3c(cc2F)c(=O)c(C(=O)O)cn3C2CCC2)CC1`, for which the minimum inhibitory concentration (MIC) against Escherichia coli was 0.8 µg/mL (≈ 2.14 µM); in assay [1], 0.5 µg/mL (≈ 1.34 µM); in assay [2], 2 µg/mL (≈ 5.36 µM); against Pseudomonas aeruginosa it was over 3.1 µg/mL; in the assay on Staphylococcus aureus, 3.1 µg/mL (≈ 8.3 µM); against Streptococcus pyogenes, over 3.1 µg/mL.

For the compound `CC1CN(c2cc3c(cc2F)c(=O)c(C(=O)O)cn3C(C)(C)C)CCN1` (stereo unspecified), the MIC in the assay with Escherichia coli was 0.1 µg/mL (≈ 0.277 µM); in assay [1], 0.03 µg/mL (≈ 0.083 µM); in assay [2] it was 0.06 µg/mL (≈ 0.166 µM); with Pseudomonas aeruginosa, 0.8 µg/mL (≈ 2.21 µM); in the assay on Staphylococcus aureus, 0.4 µg/mL (≈ 1.11 µM); in the assay with Streptococcus pyogenes, over 3.1 µg/mL.

As for `CN(C)CC1CCN(c2cc3c(cc2F)c(=O)c(C(=O)O)cn3C2CC2)C1` (stereo unspecified), the MIC against Escherichia coli was found to be 0.2 µg/mL (≈ 0.536 µM); in assay [1], 0.13 µg/mL (≈ 0.348 µM); in assay [2], 0.5 µg/mL (≈ 1.34 µM); against Pseudomonas aeruginosa, 0.8 µg/mL (≈ 2.14 µM); in the assay with Staphylococcus aureus, 0.2 µg/mL (≈ 0.536 µM); against Streptococcus pyogenes it was 0.2 µg/mL (≈ 0.536 µM).

`CC(C)n1cc(C(=O)O)c(=O)c2cc(F)c(N3CCC(N)C3)cc21` (stereo unspecified): the MIC with Escherichia coli was 0.8 µg/mL (≈ 2.4 µM); in assay [1], 1 µg/mL (≈ 3 µM); in assay [2], 2 µg/mL (≈ 6 µM); against Pseudomonas aeruginosa, 1.6 µg/mL (≈ 4.8 µM); in the assay with Staphylococcus aureus it was 3.1 µg/mL (≈ 9.3 µM); in the assay with Streptococcus pyogenes, over 3.1 µg/mL.

Consider `O=C(O)c1cn(-c2ccc(F)cc2F)c2cc(N3CCNCC3)c(F)cc2c1=O`, for which the MIC against Escherichia coli is 0.1 µg/mL (≈ 0.248 µM); in assay [1], 0.25 µg/mL (≈ 0.62 µM); in assay [2] it was 0.5 µg/mL (≈ 1.24 µM); against Pseudomonas aeruginosa, 0.2 µg/mL (≈ 0.496 µM); in the assay on Staphylococcus aureus, 0.4 µg/mL (≈ 0.992 µM); against Streptococcus pyogenes it was 0.4 µg/mL (≈ 0.992 µM).

Regarding `CCNCC1CCN(c2cc3c(cc2F)c(=O)c(C(=O)O)cn3-c2ccc(F)cc2F)C1` (stereo unspecified), the MIC came to 0.4 µg/mL (≈ 0.898 µM) in the assay on Escherichia coli; 0.5 µg/mL (≈ 1.12 µM) in assay [1]; 0.5 µg/mL (≈ 1.12 µM) in assay [2]; 1.6 µg/mL (≈ 3.59 µM) against Pseudomonas aeruginosa; 0.2 µg/mL (≈ 0.449 µM) with Staphylococcus aureus; 0.1 µg/mL (≈ 0.224 µM) in the assay on Streptococcus pyogenes.

With `CCN1CCN(c2cc3c(cc2F)c(=O)c(C(=O)O)cn3C(C)(C)C)CC1`, the MIC against Escherichia coli was 0.2 µg/mL (≈ 0.533 µM); in assay [1] it was 0.13 µg/mL (≈ 0.346 µM); in assay [2], 0.13 µg/mL (≈ 0.346 µM); against Pseudomonas aeruginosa, 1.6 µg/mL (≈ 4.26 µM); in the assay on Staphylococcus aureus it was 0.2 µg/mL (≈ 0.533 µM); in the assay with Streptococcus pyogenes it was over 3.1 µg/mL.
